Measurements reported in ChEMBL document CHEMBL1143779, “Antiviral 2,5-disubstituted imidazo[4,5-c]pyridines: from anti-pestivirus to anti-hepatitis C virus activity” (Bioorg Med Chem Lett, 2007).
Activity calls are given as the source filed them. The calls are words filed in the database; no cut-off is given here.

Experiments:
[1] = Selectivity index, ratio of CC50 for Huh 5-2 cells to EC50 for HCV; assay type: functional
[2] = Cytotoxicity against Huh 5-2 cells; assay type: cell-based; conditions: human
Summary of the method: (§1)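 MDBK or Huh 5-2 cells seeded at 5 · 10³ cells/well in MEM-FCS; serial compound dilutions added 24 h later. Read-out OD490 nm, expressed as OD treated/OD untreated control.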

[3] = system: Bovine viral diarrhea virus 1; assay: Antiviral activity against BVDV in MDBK cells assessed as reduction of virus-induced cytopathic effect; assay type: functional, organism-based; conditions: Bovine viral diarrhea virus isolates and strains
[4] = Cytotoxicity against MDBK cells; assay type: cell-based, Bos taurus; conditions: cattle; summary of the method: as §1
[5] = (§2) Selectivity index, ratio of CC50 for MDBK cells to EC50 for BVDV; assay type: functional
Hepatitis C virus = assay: Antiviral activity against HCV in Huh 5-2 cells assessed as […]; assay type: functional, organism-based, Hepacivirus hominis
Summary of the method: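 Huh 5-2 cells were seeded at 5×10³/well in complete DMEM with G418. After 24 h at 37 °C (5% CO₂), the medium was replaced with threefold serial compound dilutions in DMEM without G418 and incubated for 4 days. Values are means of 4–6 independent experiments.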

MDBK = assay: as §2; assay type: functional

For `Brc1ccc(Cn2ccc3nc(/C=C/c4ccccc4)nc-3c2)cc1`, the “Ratio CC50/EC50” value [1] was greater than 2, the CC50 [2] was 2.5 µM and the EC50 [3] was 0.16 µM. The CC50 [4] was 14 µM, the “Ratio CC50/EC50” value [5] was 88 and the EC50 (Hepatitis C virus) was 1.7 µM.

In the case of `CN(C)c1cccc(-c2nc3ccn(Cc4ccc(Br)cc4)cc-3n2)c1`, the Activity [1] is reported as “inactive”, the CC50 [2] is reported as 79 µM and the EC50 [3] is reported as 0.14 µM. The CC50 [4] was 24 µM, the “Ratio CC50/EC50” value [5] was 171 and the EC50 (Hepatitis C virus) was greater than 79 µM.

For `Clc1ccccc1-c1nc2ccn(Cc3ccc(Br)cc3)cc-2n1`, the “Ratio CC50/EC50” value [1] was 2, the CC50 [2] was 43 µM and the EC50 [3] was 0.33 µM. For the same molecule, the CC50 [4] was greater than 33 µM, the “Ratio CC50/EC50” value [5] was greater than 100 and the EC50 (Hepatitis C virus) was 25 µM.

With `Clc1ccc(-c2nc3ccn(Cc4ccc(Br)cc4)cc-3n2)cc1` the Activity [1] was “inactive”, the CC50 [2] was 17 µM and the EC50 [3] was 0.7 µM. The CC50 [4] was greater than 33 µM, the “Ratio CC50/EC50” value [5] was greater than 47 and the EC50 (Hepatitis C virus) was 13 µM.

With `Clc1cccc(-c2nc3ccn(Cc4ccc(Br)cc4)cc-3n2)c1` the “Ratio CC50/EC50” value [1] was greater than 2, the CC50 [2] was greater than 125 µM and the EC50 [3] was 0.15 µM. For the same molecule, the CC50 [4] was greater than 33 µM, the “Ratio CC50/EC50” value [5] was greater than 220 and the EC50 (Hepatitis C virus) was 83 µM.

With `Brc1ccc(Cn2ccc3nc(-c4ccncc4)nc-3c2)cc1` the “Ratio CC50/EC50” value [1] was 3, the CC50 [2] was 38 µM and the EC50 [3] was 0.47 µM. The CC50 [4] was greater than 33 µM, the “Ratio CC50/EC50” value [5] was greater than 70 and the EC50 (Hepatitis C virus) was 14 µM.

For `Brc1ccc(Cn2ccc3nc(-c4ccc5ccccc5c4)nc-3c2)cc1`, the “Ratio CC50/EC50” value [1] was 2, the CC50 [2] was 9.7 µM and the EC50 [3] was 0.03 µM. The CC50 [4] was 7 µM, the “Ratio CC50/EC50” value [5] was 259 and the EC50 (Hepatitis C virus) was 5.7 µM.

With `Brc1ccc(Cn2ccc3nc(-c4cccs4)nc-3c2)cc1` the Activity [1] was “inactive”, the CC50 [2] was 35 µM and the EC50 [3] was 0.04 µM. The CC50 [4] was greater than 33 µM, the “Ratio CC50/EC50” value [5] was greater than 825 and the EC50 (Hepatitis C virus) was greater than 35 µM.

With `Brc1ccc(Cn2ccc3nc(-c4cc(Br)cc(Br)c4)nc-3c2)cc1` the Activity [1] was “inactive”, the CC50 [2] was greater than 96 µM and the EC50 [3] was greater than 33 µM. The CC50 [4] was greater than 33 µM, the Activity (MDBK) was “inactive” and the EC50 (Hepatitis C virus) was greater than 96 µM.

In the case of `Fc1ccccc1-c1nc2ccn(Cc3ccc(Cl)cc3)cc-2n1`, the “Ratio CC50/EC50” value [1] is reported as 1.5, the CC50 [2] is reported as 68 µM and the EC50 [3] is reported as 0.11 µM. For the same molecule, the CC50 [4] was greater than 33 µM, the “Ratio CC50/EC50” value [5] was greater than 300 and the EC50 (Hepatitis C virus) was 44 µM.

With `Brc1ccc(Cn2ccc3nc(Cc4ccccc4)nc-3c2)cc1` the “Ratio CC50/EC50” value [1] was greater than 2, the CC50 [2] was greater than 132 µM and the EC50 [3] was greater than 33 µM. The CC50 [4] was greater than 33 µM, the Activity (MDBK) was “inactive” and the EC50 (Hepatitis C virus) was 79 µM.

In the case of `Cc1cccc(-c2nc3ccn(Cc4ccc(Br)cc4)cc-3n2)c1`, the Activity [1] is reported as “inactive”, the CC50 [2] is reported as 11 µM and the EC50 [3] is reported as 0.06 µM. The CC50 [4] was 23 µM, the “Ratio CC50/EC50” value [5] was 372 and the EC50 (Hepatitis C virus) was greater than 11 µM.

In the case of `Brc1ccc(Cn2ccc3nc(CCCc4ccccc4)nc-3c2)cc1`, the “Ratio CC50/EC50” value [1] is reported as 2, the CC50 [2] is reported as 12 µM and the EC50 [3] is reported as 3 µM. For the same molecule, the CC50 [4] was 22 µM, the “Ratio CC50/EC50” value [5] was 8 and the EC50 (Hepatitis C virus) was 7.4 µM.

In the case of `Brc1ccc(Cn2ccc3nc(-c4ccccc4Br)nc-3c2)cc1`, the “Ratio CC50/EC50” value [1] is reported as 2, the CC50 [2] is reported as 36 µM and the EC50 [3] is reported as 0.5 µM. For the same molecule, the CC50 [4] was greater than 33 µM, the “Ratio CC50/EC50” value [5] was greater than 66 and the EC50 (Hepatitis C virus) was 21 µM.

With `Fc1cccc(-c2nc3ccn(Cc4ccc(Br)cc4)cc-3n2)c1` the Activity [1] was “inactive”, the CC50 [2] was 44 µM and the EC50 [3] was 0.04 µM. For the same molecule, the CC50 [4] was greater than 33 µM, the “Ratio CC50/EC50” value [5] was greater than 825 and the EC50 (Hepatitis C virus) was greater than 44 µM.

With `Brc1ccc(Cn2ccc3nc(-c4ccccc4)nc-3c2)cc1` the Activity [1] was “inactive”, the CC50 [2] was 38 µM and the EC50 (Hepatitis C virus) was greater than 38 µM.

For `CCc1nc2ccn(Cc3ccc(Br)cc3)cc-2n1`, the Activity [1] was “inactive”, the CC50 [2] was 92 µM and the EC50 [3] was 0.38 µM. The CC50 [4] was greater than 33 µM, the “Ratio CC50/EC50” value [5] was greater than 87 and the EC50 (Hepatitis C virus) was greater than 92 µM.

For `Fc1ccccc1-c1nc2ccn(Cc3ccc(I)cc3)cc-2n1`, the “Ratio CC50/EC50” value [1] was 74, the CC50 [2] was 58 µM and the EC50 [3] was 0.07 µM. The CC50 [4] was greater than 33 µM, the “Ratio CC50/EC50” value [5] was greater than 478 and the EC50 (Hepatitis C virus) was 0.79 µM.

For `Brc1ccc(Cn2ccc3nc(-c4cccc(Br)c4)nc-3c2)cc1`, the Activity [1] was “inactive”, the CC50 [2] was greater than 113 µM and the EC50 [3] was 0.11 µM. For the same molecule, the CC50 [4] was greater than 33 µM, the “Ratio CC50/EC50” value [5] was greater than 300 and the EC50 (Hepatitis C virus) was greater than 113 µM.

For `Brc1ccc(Cn2ccc3nc(-c4ccc(Br)s4)nc-3c2)cc1`, the Activity [1] was “inactive”, the CC50 [2] was 18 µM and the EC50 [3] was 0.6 µM. For the same molecule, the CC50 [4] was greater than 33 µM, the “Ratio CC50/EC50” value [5] was greater than 55 and the EC50 (Hepatitis C virus) was greater than 18 µM.

For `Brc1ccc(Cn2ccc3nc(CSc4ccccc4)nc-3c2)cc1`, the “Ratio CC50/EC50” value [1] was 2, the CC50 [2] was 9.7 µM and the EC50 [3] was greater than 25 µM. The CC50 [4] was 25 µM, the Activity (MDBK) was “inactive” and the EC50 (Hepatitis C virus) was 4.9 µM.

With `Cc1ccccc1-c1nc2ccn(Cc3ccc(Br)cc3)cc-2n1` the Activity [1] was “inactive”, the CC50 [2] was 21 µM and the EC50 [3] was 0.061 µM. For the same molecule, the CC50 [4] was greater than 33 µM, the “Ratio CC50/EC50” value [5] was greater than 541 and the EC50 (Hepatitis C virus) was 24 µM.

For `Brc1ccc(Cn2ccc3nc(-c4cccnc4)nc-3c2)cc1`, the Activity [1] was “inactive”, the CC50 [2] was 126 µM and the EC50 [3] was 0.16 µM. For the same molecule, the CC50 [4] was greater than 33 µM, the “Ratio CC50/EC50” value [5] was greater than 206 and the EC50 (Hepatitis C virus) was 109 µM.

For `Brc1ccc(Cn2ccc3nc(COc4ccccc4)nc-3c2)cc1`, the “Ratio CC50/EC50” value [1] was 1.5, the CC50 [2] was 35 µM and the EC50 [3] was greater than 8 µM. It also gave a CC50 [4] greater than 33 µM and an EC50 (Hepatitis C virus) of 25 µM.

For `Brc1ccc(Cn2ccc3nc(CCc4ccccc4)nc-3c2)cc1`, the “Ratio CC50/EC50” value [1] was 3, the CC50 [2] was 7.6 µM and the EC50 [3] was greater than 16 µM. The CC50 [4] was 16 µM, the Activity (MDBK) was “inactive” and the EC50 (Hepatitis C virus) was 2.5 µM.

For `FC(F)(F)c1cccc(-c2nc3ccn(Cc4ccc(Br)cc4)cc-3n2)c1`, the “Ratio CC50/EC50” value [1] was greater than 5, the CC50 [2] was greater than 116 µM and the EC50 [3] was 0.5 µM. The CC50 [4] was greater than 33 µM, the “Ratio CC50/EC50” value [5] was greater than 72 and the EC50 (Hepatitis C virus) was 23 µM.

With `Brc1ccc(Cn2ccc3nc(-c4cccc(I)c4)nc-3c2)cc1` the “Ratio CC50/EC50” value [1] was 2, the CC50 [2] was 12 µM and the EC50 [3] was 0.07 µM. For the same molecule, the CC50 [4] was greater than 33 µM, the “Ratio CC50/EC50” value [5] was greater than 83 and the EC50 (Hepatitis C virus) was 5.7 µM.

In the case of `Brc1ccc(Cn2ccc3nc(-c4ccccn4)nc-3c2)cc1`, the “Ratio CC50/EC50” value [1] is reported as 15, the CC50 [2] is reported as 5.2 µM and the EC50 [3] is reported as 0.1 µM. The CC50 [4] was 10 µM, the “Ratio CC50/EC50” value [5] was 96 and the EC50 (Hepatitis C virus) was 0.35 µM.

In the case of `Cc1ccc(-c2nc3ccn(Cc4ccc(Br)cc4)cc-3n2)cc1`, the “Ratio CC50/EC50” value [1] is reported as 2, the CC50 [2] is reported as 13 µM and the EC50 [3] is reported as 0.4 µM. For the same molecule, the CC50 [4] was 21 µM, the “Ratio CC50/EC50” value [5] was 53 and the EC50 (Hepatitis C virus) was 8.2 µM.

With `Brc1ccc(Cn2ccc3nc(-c4cccc5ccccc45)nc-3c2)cc1` the Activity [1] was “inactive”, the CC50 [2] was 12 µM and the EC50 [3] was 0.3 µM. The CC50 [4] was 23 µM, the “Ratio CC50/EC50” value [5] was 77 and the EC50 (Hepatitis C virus) was 9.7 µM.

In the case of `Fc1ccc(-c2nc3ccn(Cc4ccc(Br)cc4)cc-3n2)cc1`, the Activity [1] is reported as “inactive”, the CC50 [2] is reported as 37 µM and the EC50 [3] is reported as 0.17 µM. For the same molecule, the CC50 [4] was greater than 33 µM, the “Ratio CC50/EC50” value [5] was greater than 194 and the EC50 (Hepatitis C virus) was 31 µM.

For `COc1cccc(-c2nc3ccn(Cc4ccc(Br)cc4)cc-3n2)c1`, the “Ratio CC50/EC50” value [1] was 2, the CC50 [2] was 28 µM and the EC50 [3] was 0.05 µM. For the same molecule, the CC50 [4] was greater than 33 µM, the “Ratio CC50/EC50” value [5] was greater than 660 and the EC50 (Hepatitis C virus) was 18 µM.

For `Brc1ccc(Cn2ccc3nc(CCCCc4ccccc4)nc-3c2)cc1`, the Activity [1] was “inactive”, the CC50 [2] was 2.2 µM and the EC50 [3] was greater than 5 µM. For the same molecule, the CC50 [4] was 5 µM, the Activity (MDBK) was “inactive” and the EC50 (Hepatitis C virus) was greater than 2.2 µM.
